What all share (format): functional, cell-based
The test system of assay [1] is RAW264.7. Kind of assay: Antioxidant activity in lipopolysaccharide-stimulated mouse RAW264.7 cells assessed as decrease in ROS level using DCFH-DA by fluorescence assay. A digest of the protocol:
(§1)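 RAW 264.7 cells (DMEM, 10% FBS, penicillin-streptomycin) seeded for 24 h, then treated with compounds at […] with or without LPS […]. Loaded with […] DCFH-DA for 20 min at 37 °C in 5% CO2, washed three times with PBS. Fluorescence read at ex488/em525 by laser scanning microscopy and quantified on a microplate reader.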

Assay [2] concerns RAW264.7. Kind of assay: Inhibition of LPS-induced P67phox protein expression in mouse RAW264.7 cells compound pretreated for 1 hr before LPS challenge by Western blot analysis. An outline of the steps:
(§2)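 RAW 264.7 cells pretreated 1 h with compound at […], then stimulated with LPS […] for 24 h. Cytoplasmic extracts run on 12% SDS gel and transferred to PVDF. Membranes blocked in 5% nonfat milk/TBS, probed overnight at 4 °C with mouse anti-p67phox and β-actin (1:2000). HRP anti-mouse secondary 1 h at room temperature, ECL detection.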
For orientation: A western blot detects proteins with antibodies after separation by electrophoresis.

Assay [3] concerns RAW264.7. Kind of assay: Protection against LPS-induced cytotoxicity in mouse RAW264.7 cells assessed as cell viability at 0.1 to 100 uM pretreated for 1 hr before LPS challenge measured after 24 hrs by MTT assay. A digest of the protocol: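 RAW 264.7 cells seeded at 10⁴/well in 96-well plates and grown 24 h at 37 °C, 5% CO2. Pretreated with compounds at […] for 1 h, washed, then exposed to LPS for 24 h. MTT 0.5 mg/ml added for 4 h, formazan dissolved in DMSO, absorbance read at 570 nm.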

In assay [4] the test system is RAW264.7. Kind of assay: Inhibition of LPS-induced P67phox protein expression in mouse RAW264.7 cells up to 10 uM pretreated for 1 hr before LPS challenge by Western blot analysis. An outline of the steps: as §2
The subject of assay [5] is RAW264.7. Kind of assay: Antioxidant activity in lipopolysaccharide-stimulated mouse RAW264.7 cells assessed as decrease in ROS level at 0.1 to 10 uM using DCFH-DA by fluorescence assay. An outline of the steps:
as §1

Activity calls are given as the source filed them. The calls are words filed in the database; no cut-off is given here.

With `COc1cc(C(C)=O)cc(CNc2cc(C(C)=O)cc(OC)c2O)c1O`, in the assay with RAW264.7 [1], the Activity result was “Dose-dependent effect”. Moreover, the inhibition entry with RAW264.7 [2] is “Dose-dependent effect”. Further, the result in the assay with RAW264.7 [3] was Active.

Turning to `COc1cc(C(C)=O)ccc1O`, the inhibition result with RAW264.7 [4] was “inactive”. Further, the result in the assay on RAW264.7 [5] and with RAW264.7 [3] was inactive.

Consider `COc1cc(C(C)=O)cc(NC(=O)CCCC[C@@H]2CCSS2)c1O`, for which the Activity entry in the assay on RAW264.7 [1] is “Dose-dependent effect”. In addition, the inhibition entry in the assay on RAW264.7 [2] is “Dose-dependent effect”. In the assay with RAW264.7 [3], the outcome was Active.

As to `COc1cc(C(C)=O)cc(/C=[N+](\[O-])C(C)(C)C)c1O`, the inhibition entry in the assay with RAW264.7 [4] was “inactive”. Further, the result with RAW264.7 [5] was inactive.

These data come from ChEMBL document CHEMBL1795216, “Synthesis and biological evaluations of novel apocynin analogues” (Eur J Med Chem, 2011).
